{"source": "ChEMBL document CHEMBL4725242", "about": "“Discovery of GS-9688 (Selgantolimod) as a Potent and Selective Oral Toll-Like Receptor 8 Agonist for the Treatment of Chronic Hepatitis B” (J Med Chem, 2020)", "key": {"[1]": {"test": "Drug metabolism in human hepatocytes assessed as glucuronidation", "type": "ADME, cell-based, Hepatocyte"}, "[2]": {"test": "Half life in Sprague-Dawley rat at 1 mg/kg, iv administered as 30 mins infusion by HPLC-MS analysis", "type": "ADME, organism-based", "conditions": "in vivo", "in_short": "(§1)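 30-min intravenous infusion: Sprague Dawley rats 1 mg/kg, beagle dogs 0.25 mg/kg, cynomolgus monkeys 0.1 mg/kg; n = 3 per species, reported as mean ± SD.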"}, "[3]": {"test": "Drug metabolism in human hepatocytes assessed as oxidation of lipophilic chain", "type": "ADME, cell-based, Hepatocyte"}, "[4]": {"test": "Oral bioavailability in Beagle dog at 0.5 mg/kg administered via gavage by HPLC-MS analysis", "type": "ADME, organism-based, Canis lupus familiaris", "conditions": "in vivo", "in_short": "(§2)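 Oral dosing in 2% ethanol/40% PEG 300/58% 0.01N HCl: Sprague Dawley rats 5 mg/kg, beagle dogs 0.5 mg/kg, cynomolgus monkeys 3 mg/kg.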"}, "[5]": {"molecular_target": "Toll-like receptor 3 (Homo sapiens) (UniProt O15455)", "sequence (O15455 whole entry)": "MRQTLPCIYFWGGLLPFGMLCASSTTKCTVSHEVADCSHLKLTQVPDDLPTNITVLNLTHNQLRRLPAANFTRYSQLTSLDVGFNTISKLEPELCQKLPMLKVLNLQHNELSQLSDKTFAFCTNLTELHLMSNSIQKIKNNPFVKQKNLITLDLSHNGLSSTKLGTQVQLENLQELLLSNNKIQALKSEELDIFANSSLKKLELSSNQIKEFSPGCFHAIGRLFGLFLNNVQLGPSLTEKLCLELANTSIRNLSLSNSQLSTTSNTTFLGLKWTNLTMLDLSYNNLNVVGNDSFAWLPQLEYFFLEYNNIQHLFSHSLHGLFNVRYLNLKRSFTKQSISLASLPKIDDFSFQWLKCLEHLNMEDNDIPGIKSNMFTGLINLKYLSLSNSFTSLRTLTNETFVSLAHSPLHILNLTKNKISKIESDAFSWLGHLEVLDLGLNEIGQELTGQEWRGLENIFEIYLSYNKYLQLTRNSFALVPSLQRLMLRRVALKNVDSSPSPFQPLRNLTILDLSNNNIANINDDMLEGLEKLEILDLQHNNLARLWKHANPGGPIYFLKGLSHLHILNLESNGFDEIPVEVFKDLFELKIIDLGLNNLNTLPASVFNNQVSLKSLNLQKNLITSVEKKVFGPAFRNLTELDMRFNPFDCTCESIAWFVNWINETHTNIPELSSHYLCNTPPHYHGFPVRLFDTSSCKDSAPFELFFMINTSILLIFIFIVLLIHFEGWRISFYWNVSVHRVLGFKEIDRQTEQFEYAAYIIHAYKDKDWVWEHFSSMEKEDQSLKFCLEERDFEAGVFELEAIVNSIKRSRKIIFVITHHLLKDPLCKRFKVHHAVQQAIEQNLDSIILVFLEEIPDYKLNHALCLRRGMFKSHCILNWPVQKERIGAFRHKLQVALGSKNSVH", "test": "Agonist activity at human TLR3 expressed in HEK293 cells assessed as increase in NF-kappaB activation up to 10 uM incubated for 18 hrs by quanti-blue SEAP reporter gene assay", "type": "cell-based", "conditions": "dose microM <=10, time […]", "in_short": "(§3)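 HEK293 cells stably expressing individual human TLRs or other innate immune receptors, used as reporter gene assays. Minimum effective concentration defined as the level giving a 3-fold rise over background.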"}, "PBMC": {"system": "PBMC", "test": "Immunomodulatory activity in human primary hepatocytes infected with HBV assessed as stimulation of CD8+T cell response to virus by measuring degradation of cccDNA treated with media from PBMC stimulated with 10 nM compound for 10 days", "type": "functional, cell-based", "conditions": "time 10.0 day"}, "[6]": {"molecular_target": "T1, C-type lectin domain family 7 member A (Homo sapiens) (UniProt Q9BXN2)", "T1 sequence (whole entry)": "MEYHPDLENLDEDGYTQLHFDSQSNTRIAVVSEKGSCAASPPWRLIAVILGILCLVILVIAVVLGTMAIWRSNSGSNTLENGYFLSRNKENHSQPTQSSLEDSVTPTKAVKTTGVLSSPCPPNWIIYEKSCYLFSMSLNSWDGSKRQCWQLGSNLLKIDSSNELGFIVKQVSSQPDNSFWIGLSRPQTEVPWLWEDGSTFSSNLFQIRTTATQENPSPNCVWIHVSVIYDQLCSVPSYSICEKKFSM", "test": "Agonist activity at human Dectin1a expressed in HEK293 cells assessed as increase in NF-kappaB activation up to 10 uM incubated for 24 hrs by quanti-blue SEAP reporter gene assay", "type": "cell-based", "conditions": "dose microM <=10, time 24.0 hrs", "in_short": "as §3"}, "[7]": {"test": "Drug metabolism in human hepatocytes assessed as core oxidation", "type": "ADME, cell-based, Hepatocyte"}, "[8]": {"system": "Probable ATP-dependent RNA helicase DDX58 (Homo sapiens)", "test": "Agonist activity at human RIG1 expressed in HEK293 cells assessed as induction of IFN-inducible ISG54 promoter activity up to 10 uM after overnight incubation by secreted lucia luciferase reporter gene assay", "conditions": "dose microM <=10"}, "[9]": {"test": "Clearance in Beagle dog at 0.25 mg/kg, iv administered as 30 mins infusion by HPLC-MS analysis", "type": "ADME, organism-based, Canis lupus familiaris", "conditions": "in vivo", "in_short": "as §1"}, "[10]": {"test": "Clearance in dog hepatic microsomes at 2 uM measured up to 60 mins in presence of NADPH generating system by LC-MS/MS analysis", "type": "ADME, Canis lupus familiaris, Microsome", "conditions": "liver microsomes"}, "[11]": {"test": "Clearance in human hepatic microsomes at 2 uM measured up to 60 mins in presence of NADPH generating system by LC-MS/MS analysis", "type": "ADME, Microsome", "conditions": "liver microsomes"}, "[12]": {"molecular_target": "T2, Toll-like receptor 7 (Homo sapiens) (UniProt Q9NYK1)", "T2 sequence (whole entry)": "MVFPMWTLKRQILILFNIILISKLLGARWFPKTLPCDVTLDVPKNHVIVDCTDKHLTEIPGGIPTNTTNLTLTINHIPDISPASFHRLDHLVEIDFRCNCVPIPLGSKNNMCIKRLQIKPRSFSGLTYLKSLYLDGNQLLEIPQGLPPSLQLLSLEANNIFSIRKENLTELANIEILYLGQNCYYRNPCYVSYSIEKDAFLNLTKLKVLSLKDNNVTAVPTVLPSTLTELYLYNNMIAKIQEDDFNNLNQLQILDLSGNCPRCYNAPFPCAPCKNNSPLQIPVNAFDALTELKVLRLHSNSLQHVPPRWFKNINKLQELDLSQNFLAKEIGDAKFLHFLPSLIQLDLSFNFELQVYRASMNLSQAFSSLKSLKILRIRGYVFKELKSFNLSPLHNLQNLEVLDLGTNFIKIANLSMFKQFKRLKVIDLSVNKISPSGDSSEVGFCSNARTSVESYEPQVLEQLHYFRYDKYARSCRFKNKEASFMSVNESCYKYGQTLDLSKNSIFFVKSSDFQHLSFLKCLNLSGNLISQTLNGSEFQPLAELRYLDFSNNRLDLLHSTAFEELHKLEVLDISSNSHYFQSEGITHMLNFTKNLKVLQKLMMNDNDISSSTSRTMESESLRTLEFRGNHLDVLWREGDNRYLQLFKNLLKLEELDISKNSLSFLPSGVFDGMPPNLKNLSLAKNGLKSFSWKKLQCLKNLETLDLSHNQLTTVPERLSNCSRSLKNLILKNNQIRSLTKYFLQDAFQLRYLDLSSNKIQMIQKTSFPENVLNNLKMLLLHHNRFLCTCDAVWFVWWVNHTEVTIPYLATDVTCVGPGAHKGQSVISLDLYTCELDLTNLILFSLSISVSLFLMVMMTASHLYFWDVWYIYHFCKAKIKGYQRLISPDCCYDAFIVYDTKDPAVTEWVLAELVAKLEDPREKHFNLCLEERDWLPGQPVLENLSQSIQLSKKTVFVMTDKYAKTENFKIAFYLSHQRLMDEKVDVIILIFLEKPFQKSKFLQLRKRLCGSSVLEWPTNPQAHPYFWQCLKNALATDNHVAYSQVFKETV", "test": "Agonist activity at human TLR7 expressed in HEK293 cells assessed as increase in NF-kappaB activation incubated for 24 hrs by quanti-blue SEAP reporter gene assay", "type": "cell-based", "conditions": "filed as agonist", "in_short": "as §3"}, "[13]": {"test": "Drug absorption in Beagle dog at 0.5 mg/kg, po administered via gavage by HPLC-MS analysis", "type": "ADME, organism-based, Canis lupus familiaris", "conditions": "in vivo, read-out: Drug absorption", "in_short": "as §2"}}, "note": "Calls of active or inactive are those of the source.", "data": [{"smiles": "CCCC[C@](C)(CO)Nc1nc(N)nc2cc(F)cnc12", "note": "[SELGANTOLIMOD]", "values": [{"measurement": "Drug metabolism", "setting": "[1]", "value": "Metabolite_Detected"}, {"measurement": "half-life", "setting": "[2]", "value": 1.45, "unit": "h"}, {"measurement": "Drug metabolism", "setting": "[3]", "value": "Metabolite_Detected"}, {"measurement": "bioavailability", "setting": "[4]", "value": 0.8, "unit": "%"}, {"measurement": "Activity", "setting": "[5]", "value": "inactive"}, {"measurement": "Activity", "setting": "PBMC", "value": "inactive"}, {"measurement": "Activity", "setting": "[6]", "value": "inactive"}, {"measurement": "Drug metabolism", "setting": "[7]", "value": "Metabolite_Notdetected"}, {"measurement": "Activity", "setting": "[8]", "value": "inactive"}, {"measurement": "clearance", "setting": "[9]", "value": 20, "unit": "mL/min/kg"}, {"measurement": "CLhep predicted at 2 µM", "setting": "[10]", "value": 28.3, "unit": "mL/min/kg"}, {"measurement": "CLhep predicted at 2 µM", "setting": "[11]", "value": 16.7, "unit": "mL/min/kg"}, {"measurement": "MEC", "setting": "[12]", "value": 5.2, "unit": "µM"}, {"measurement": "Fa", "setting": "[13]", "value": 28, "unit": "%"}]}]}
